The text below walks through data of ChEMBL document CHEMBL3085747, “Synthesis and biological evaluation of substituted 1,2,3-benzotriazines and pyrido[3,2-d]-1,2,3-triazines as inhibitors of vascular endothelial growth factor receptor-2” (2013).

Experiment [1] in a line: Growth inhibition of HMVEC after 4 days by MTT assay. It counts as functional. The note with it: Homo sapiens, 96 h. The procedure, abridged:
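Human microvascular endothelial cells were grown in DMEM with 4 mM L-glutamine, 4.50 g/L glucose and 10% heat-inactivated FBS. Cells were seeded at 2 × 10³/well for 24 h, then exposed to a range of compound concentrations for 4 days at 37 °C. MTT (2 mg/mL) was added, cells were dissolved in DMSO, and A570 was read. Growth inhibition is relative to untreated cells. GI50 is the mean of three independent experiments.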
In general terms: Formazan colour is commonly taken as a measure of viable cells.

The nature of experiment [2]: Ratio of PTK787 GI50 to compound GI50 for HMVEC after 4 days by MTT assay. The format is functional, Homo sapiens.

A word on the GI50: it is the concentration that inhibits growth by half. A lower GI50 goes with more potent growth inhibition.

`CCOc1cc2nnnc(Nc3ccc(Br)c(F)c3)c2cc1OC` registered a GI50 in experiment [1] of 73.3 µM.
Same read-out and setting: in the case of `CCOc1cc2nnnc(Nc3cccc(C(F)(F)F)c3)c2cc1OC` it was > 80 µM; in that of `CCOc1cc2nnnc(Nc3ccc(C(F)(F)F)cc3)c2cc1OC`, > 80 µM; in that of `CCOc1cc2nnnc(Nc3cccc(OC(F)(F)F)c3)c2cc1OC`, 23.3 µM.
On the same count and under the same terms, in the case of `CCOc1cc2nnnc(Nc3ccc(OC(F)(F)F)cc3)c2cc1OC` it was > 80 µM.
For `CCOc1cc2nnnc(Nc3cccc(Cl)c3)c2cc1OC`, the GI50 in experiment [1] came out at 60 µM.
The same measure, in the same setting: in the case of `CCOc1cc2nnnc(Nc3ccc(F)c(C(F)(F)F)c3)c2cc1OC` it was 31.7 µM; in that of `CCOc1cc2nnnc(Nc3ccccc3F)c2cc1OC`, > 80 µM.
Same read-out and setting: in the case of `CCOc1cc2nnnc(Nc3cccc(Br)c3)c2cc1OC` it was 39.8 µM; in that of `CCCCOc1cc2nnnc(Nc3ccc(Br)c(F)c3)c2cc1OC`, > 80 µM.
Compound `CCCCOc1cc2nnnc(Nc3ccc(Cl)c(Cl)c3)c2cc1OC` had a concentration for 50% growth inhibition (GI50) in experiment [1] of 15.5 µM.
On the same count and under the same terms, the figure for `CCCCOc1cc2nnnc(Nc3ccc(C(F)(F)F)cc3)c2cc1OC` is > 80 µM; for `CCCCOc1cc2nnnc(Nc3ccc(OC(F)(F)F)cc3)c2cc1OC` it is 30 µM; for `CCCCOc1cc2nnnc(Nc3ccc(F)c(C(F)(F)F)c3)c2cc1OC` it is 16.1 µM.
`CCCCOc1cc2nnnc(Nc3ccccc3F)c2cc1OC`: in experiment [1], the 50% growth inhibitory concentration (GI50) was > 80 µM.
Same read-out and setting: the figure for `CCCCOc1cc2nnnc(Nc3cccc(Br)c3)c2cc1OC` is 16.8 µM.
Turning to `CCCCOc1cc2nnnc(Nc3ccc(F)cc3)c2cc1OC`, the GI50 in experiment [1] is > 80 µM.
The same measure, in the same setting: the figure for `CCCCOc1cc2nnnc(Nc3ccc(C)cc3)c2cc1OC` is > 80 µM; for `CCCCCOc1cc2nnnc(Nc3ccc(Cl)cc3)c2cc1OC` it is 25.3 µM; for `CCCCCOc1cc2nnnc(Nc3ccc(Br)c(F)c3)c2cc1OC` it is > 80 µM.
Same read-out and setting: in the case of `CCCCCOc1cc2nnnc(Nc3cc(F)cc(F)c3)c2cc1OC` it was 27.9 µM; in that of `CCCCCOc1cc2nnnc(Nc3cccc(OC(F)(F)F)c3)c2cc1OC`, 42.6 µM.
The same measure, in the same setting: in the case of `CCCCCOc1cc2nnnc(Nc3ccc(OC(F)(F)F)cc3)c2cc1OC` it was 38 µM.
With `CCCCCOc1cc2nnnc(Nc3ccc(F)cc3)c2cc1OC`, the GI50 in experiment [1] is > 80 µM.
In experiment [1], `COc1cc2c(Nc3ccc(C(F)(F)F)cc3)nnnc2cc1OCCCCl` returned a GI50 of 44.4 µM.
Same read-out and setting: in the case of `COc1cc2c(Nc3ccc(C)cc3)nnnc2cc1OCCCCl` it was 17.1 µM.
With `COc1cc2c(Nc3ccc(F)c(Cl)c3)nnnc2cc1OCCCCl`, the RatioGI50 in experiment [2] turned out to be 4. This compound also displayed a GI50 in experiment [1] of 7.98 µM.
With `Clc1ccc(Nc2nnnc3ccc(Cl)nc23)cc1`, growth in experiment [1] was halved (GI50) at 10.5 µM.
On the same count and under the same terms, the figure for `Fc1cc(Nc2nnnc3ccc(Cl)nc23)ccc1Br` is 9.56 µM.
Consider `Clc1cc(Cl)cc(Nc2nnnc3ccc(Cl)nc23)c1`, for which, in experiment [1], the GI50 amounted to 7.93 µM.
Still for that read-out and setting: in the case of `FC(F)(F)c1cccc(Nc2nnnc3ccc(Cl)nc23)c1` it was 5.25 µM; in that of `FC(F)(F)c1ccc(Nc2nnnc3ccc(Cl)nc23)cc1`, 8.06 µM.
On the same count and under the same terms, in the case of `FC(F)(F)Oc1cccc(Nc2nnnc3ccc(Cl)nc23)c1` it was 4.28 µM; in that of `FC(F)(F)Oc1ccc(Nc2nnnc3ccc(Cl)nc23)cc1`, 11.5 µM.
The same measure, in the same setting: in the case of `Fc1ccc(Nc2nnnc3ccc(Cl)nc23)cc1C(F)(F)F` it was 10.8 µM.
Compound `Fc1ccccc1Nc1nnnc2ccc(Cl)nc12` registered a GI50 in experiment [1] of 10.8 µM.
On the same count and under the same terms, the figure for `Clc1ccc2nnnc(Nc3cccc(Br)c3)c2n1` is 7.24 µM.
Still for that read-out and setting: in the case of `Clc1ccc(Nc2nnc(Cc3ccncc3)c3ccccc23)cc1` it was 38.1 µM.
